Active and inactive are the calls of the source. The calls are words filed in the database; no cut-off is given here.
Columns and labels:
[1] = test system: Radical scavenging activity; test: Antioxidant activity assessed as DPPH radical scavenging activity after 30 mins by spectrophotometry; assay type: functional
Method in brief: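 Ethanolic DPPH ([…], stock) was mixed 1:1 with increasing concentrations of compound in ethanol and held in the dark 30 min at room temperature. Absorbance was read at 520 nm, with control OD accepted within 0.350–0.360. Activity was taken as % inhibition of absorbance and IC50 came from a variable-slope sigmoidal fit. Triplicates, two independent experiments.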

LNCaP [2] = test: Antiproliferative activity against human LNCAP cells after 72 hrs in presence of DHT; assay type: functional, cell-based
Method in brief: (§1)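 LNCaP cells (fewer than 18 passages) were seeded at 25 × 10³ cells/well on electrode-microarray plates in phenol red-free medium with 10% stripped FBS. After 24 h they were exposed to compounds with or without 0.1 nM DHT, in 0.2% final DMSO. Proliferation was tracked as impedance in real time over 72 h. Duplicates, three experiments; doubling time was derived from the growth rate.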

LNCaP [3] = test: Cytotoxicity against human LNCAP cells assessed as reduction in cell viability after 24 hrs by WST-1 assay
LNCaP [4] = test: Cytotoxicity against human LNCAP cells at 1 uM after 24 hrs by WST-1 assay; assay type: functional, cell-based
Method in brief: (§2)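 LNCaP cells were acclimatised 24 h in complete medium, after which the medium was refreshed. Compounds were added from DMSO (0.1% final, 0.1% DMSO controls) over 0.1–100 μM for a 24 h exposure. Quadruplicate wells, three experiments. IC50 came from a variable-slope sigmoidal concentration–response fit.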

LNCaP [5] = test: Antiproliferative activity against human LNCAP cells at 10 uM after 72 hrs in presence of DHT; assay type: functional, cell-based; method in brief: as §1
LNCaP [6] = test: Cytotoxicity against human LNCAP cells assessed as reduction in cell viability at 100 uM after 24 hrs by WST-1 assay; assay type: functional; method in brief: as §2
LNCaP [7] = test: Antiproliferative activity against human LNCAP cells at 1 to 10 uM after 72 hrs in presence of DHT; assay type: functional, cell-based; method in brief: as §1
LNCaP [8] = test: Antiandrogenic activity in human LNCAP cells assessed as reduction in DHT-stimulated PSA release after 24 hrs by ELISA
LNCaP [9] = test: Induction of androgen receptor protein expression in human LNCAP cell nucleus at > 10 uM after 24 hrs by chemoluminescence assay in presence of DHT; assay type: functional, cell-based
Method in brief: (§3)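 Near-confluent LNCaP cells were switched to steroid-free medium for 24 h, then exposed 24 h to compounds with or without 10 nM DHT. Nuclear and cytoplasmic fractions were extracted and assayed by BCA. Protein (40 μg) was run on SDS-PAGE, blotted to PVDF, and probed overnight at 4 °C with anti-AR, then with an HRP anti-rabbit secondary. Duplicates, three experiments.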

PC-3 = test: Antiproliferative activity against human PC3 cells after 72 hrs by trypan blue assay; assay type: cell-based; conditions: PC-3, 72 h
LNCaP [10] = test: Induction of androgen receptor protein expression in human LNCAP cell nucleus at 1 to 30 uM after 24 hrs by chemoluminescence assay in presence of DHT relative to control; assay type: functional; method in brief: as §3
LNCaP [11] = test: Reduction of androgen receptor protein expression in human LNCAP cell cytoplasm at > 10 uM after 24 hrs by chemoluminescence assay in presence of DHT; assay type: functional, cell-based; method in brief: as §3
LNCaP [12] = test: Induction of androgen receptor protein expression in human LNCAP cell nucleus at 1 to 30 uM after 24 hrs by chemoluminescence assay in presence of DHT relative to cytoplasm; assay type: functional; method in brief: as §3
LNCaP [13] = test: Antiproliferative activity against human LNCAP cells at 0.3 uM after 72 hrs in presence of DHT; assay type: functional, cell-based; method in brief: as §1

O=C(/C=C/c1ccc(O)c(O)c1)OCc1ccccc1 [BENZYL CAFFEATE]
IC50 [1]: 15.3 µM | Activity (LNCaP [2]): Dose-dependent effect | IC50 (LNCaP [3]): 45.6 µM

O=C(/C=C/c1ccc(O)c(O)c1)Oc1ccccc1
IC50 [1]: 12.5 µM | Activity (LNCaP [2]): Dose-dependent effect | IC50 (LNCaP [3]): 65.9 µM

O=C(O)/C=C/c1ccc(O)c(O)c1 [CAFFEIC ACID]
Activity (LNCaP [4]): inactive | IC50 [1]: 15.3 µM | IC50 (LNCaP [3]): > 100 µM

O=C(/C=C/c1ccc(O)c(O)c1)OCCc1cccc2ccccc12
Activity (LNCaP [5]): Active | IC50 [1]: 13.2 µM | inhibition at 100 µM (LNCaP [6]): > 80% | Activity (LNCaP [2]): Dose-dependent effect | IC50 (LNCaP [3]): 9.3 µM

CC(C)OC(=O)/C=C/c1ccc(O)c(O)c1
IC50 [1]: 13 µM | IC50 (LNCaP [3]): 51.9 µM

O=C(/C=C/c1ccc(O)c(O)c1)OCCCc1ccccc1
IC50 [1]: 11.9 µM | inhibition at 100 µM (LNCaP [6]): > 80% | Activity (LNCaP [2]): Dose-dependent effect | IC50 (LNCaP [3]): 26.6 µM

Cc1ccc(CCOC(=O)/C=C/c2ccc(O)c(O)c2)cc1
IC50 [1]: 11.3 µM | inhibition at 100 µM (LNCaP [6]): > 80% | Activity (LNCaP [2]): Dose-dependent effect | IC50 (LNCaP [3]): 14 µM

CCCOC(=O)/C=C/c1ccc(O)c(O)c1
IC50 [1]: 14.2 µM | Activity (LNCaP [2]): Dose-dependent effect | IC50 (LNCaP [3]): 60.7 µM

CCCCOC(=O)/C=C/c1ccc(O)c(O)c1 [BUTYL CAFFEATE]
IC50 [1]: 12.6 µM | IC50 (LNCaP [3]): 45.4 µM

COC(=O)/C=C/c1ccc(O)c(O)c1 [METHYLCAFFEATE]
IC50 [1]: 21.3 µM | IC50 (LNCaP [3]): > 100 µM | Activity (LNCaP [7]): inactive

O=C(/C=C/c1ccc(O)c(O)c1)NCCc1ccccc1 [CAFFEIC ACID PHENETHYL AMIDE]
IC50 [1]: 13.8 µM | Activity (LNCaP [2]): Dose-dependent effect | IC50 (LNCaP [3]): > 100 µM

O=C(/C=C/c1ccc(O)c(O)c1)OCC(c1ccccc1)c1ccccc1
Activity (LNCaP [5]): Active | IC50 [1]: 18.5 µM | inhibition at 100 µM (LNCaP [6]): > 80% | Activity (LNCaP [2]): Dose-dependent effect | IC50 (LNCaP [3]): 20.8 µM

C=C(C)CCOC(=O)/C=C/c1ccc(O)c(O)c1
IC50 [1]: 9.5 µM | inhibition at 100 µM (LNCaP [6]): > 80% | IC50 (LNCaP [3]): 20.6 µM | Activity (LNCaP [7]): inactive

O=C(/C=C/c1ccc(O)c(O)c1)OCCc1ccccc1 [CAFFEIC ACID PHENETHYL ESTER]
IC50 (LNCaP [8]): 6.2 µM | Activity (LNCaP [9]): Active | IC50 (PC-3): 51.4 µM | fold change (FC) (LNCaP [10]): 5 | IC50 [1]: 16.5 µM | Activity (LNCaP [11]): Active | Activity (LNCaP [2]): Dose-dependent effect | fold change (FC) (LNCaP [12]): 5 | IC50 (LNCaP [3]): 33.7 µM | Activity (LNCaP [13]): Active

CC(C)CCOC(=O)/C=C/c1ccc(O)c(O)c1
IC50 [1]: 23.8 µM | IC50 (LNCaP [3]): 45.4 µM

CCOC(=O)/C=C/c1ccc(O)c(O)c1 [ETHYL CAFFEATE]
IC50 [1]: 13.3 µM | IC50 (LNCaP [3]): > 100 µM | Activity (LNCaP [7]): inactive

O=C(/C=C/c1ccc(O)c(O)c1)OCCC1CCCCC1
IC50 (LNCaP [8]): 2 µM | Activity (LNCaP [9]): Active | Activity (LNCaP [5]): Active | fold change (FC) (LNCaP [10]): 5 | IC50 [1]: 15.1 µM | inhibition at 100 µM (LNCaP [6]): > 95% | Activity (LNCaP [11]): Active | Activity (LNCaP [2]): Dose-dependent effect | fold change (FC) (LNCaP [12]): 5 | IC50 (LNCaP [3]): 6.8 µM | Activity (LNCaP [13]): Active

COc1ccc(CCOC(=O)/C=C/c2ccc(O)c(O)c2)cc1
IC50 [1]: 17.4 µM | IC50 (LNCaP [3]): 47.3 µM | Activity (LNCaP [7]): inactive

O=C(/C=C/c1ccc(O)c(O)c1)OCCc1ccc(F)cc1
IC50 [1]: 12.8 µM | inhibition at 100 µM (LNCaP [6]): > 80% | Activity (LNCaP [2]): Dose-dependent effect | IC50 (LNCaP [3]): 20.8 µM

— ChEMBL document CHEMBL2440059, “Antiproliferative, antiandrogenic and cytotoxic effects of novel caffeic acid derivatives in LNCaP human androgen-dependent prostate cancer cells” (Bioorg Med Chem, 2013)
